Tested on: MS2 coat protein
Assay: apparent Kd, MS2 coat protein; higher = weaker binding; RNA-MaP array; FMN 200 µM where present
Outline: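 Apparent Kd: the median of filtered binding-curve fits from single clusters. Designs were transcribed on Illumina sequencing-chip clusters by stalled E. coli RNA polymerase and titrated with SNAP-549-labelled MS2 coat protein from 0.7 or 1.5 nM, doubling to 3 µM, in 100 mM Tris-HCl pH 7.5, 80 mM KCl, 4 mM MgCl2, BSA, DTT, yeast tRNA and Tween-20. Each series ran without and then with constant ligand, and green signal was normalised to red-channel RNA signal and control-cluster median Fmax.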

[1] = designed as: ON switch for flavin mononucleotide, no ligand
[2] = ligand present: flavin mononucleotide, designed as: ON switch for flavin mononucleotide
[3] = designed as: OFF switch for flavin mononucleotide, no ligand
[4] = ligand present: flavin mononucleotide, designed as: OFF switch for flavin mononucleotide

Row | Sequence | apparent Kd [1] | apparent Kd [2] | apparent Kd [3] | apparent Kd [4]
1 | GUAGCUAUCGGAGGAUAUUCAUACCGGAAACGGACAUGAGGAUCACCCAUGUGGAGAAAGCCUUAGGAGAAGGCCGAUAGCUAC | 33 nM | 8.9 nM | – | –
2 | GGAUGACAAAGUCAUCCUAAACGAACAUGAGGAUCACCCAUGUAGGAUAUGCUACUGAAACAGUAGCAGAAGGACAUGUGCCUU | – | – | 31.1 nM | 211 nM
3 | AGAGAGAGCACAGGAUAUCCGCACACAUGCAGCGGAGAAGGGUGACCUUUUUGCACAUGAGGAUCACCCAUGUCCAGCACCACG | 25.7 nM | 13.3 nM | – | –
4 | CUGCUGAAGCUUUGCUUUAGUCGUACAUGAGGAUCACCCAUGUAGGAUAUGGUAGGCUUUGCUUACUAGAAGGAUAGAGUGGUC | – | – | 52.6 nM | 27.6 nM
5 | GGGCACAAAGGAUAUACAUGAGGAUCACCCAUGUUCACCACAACAUGUUACUGCCCAAGUAGAAGGUUGGCCCA | – | – | 38.7 nM | 288 nM
6 | UAAUAAUAAUGAGGAUAUAUACAACAUGAGGAUCACCCAUGUACCCAUGUAGUAGAAGGCAUAUUUUUUGUUAAUAACAUAACU | 53.8 nM | 32.1 nM | – | –
7 | CACAUUUUAACAGGAUAUGUAAGGUAGCUUAUUAUUGCAUAUACAAUUAUUACAGAAGGGUUAUACAUGAGGAUCACCCAUGUG | 22.8 nM | 17.1 nM | – | –
8 | CGGUUAUAUCGAGGAUAUAAGUCUAGGACAUGAGGAUCACCCAUGUAUGUCUUAGAAGGCGAUAUAACCAGCCUGUUACAGGCA | 29.3 nM | 6.32 nM | – | –
9 | CCUCCACAUUAGGAUAUCGUCACACUAUUGUGACGAGAAGGAAUGACAUGAGGAUCACCCAUGUUAUCGUGAUG | – | – | 19.4 nM | 49.8 nM
10 | CAUUAAUUCAUUAUAGUAAUUAUACAGGAUAUGUUACAUGAGGAUCACCCAUGUAUUCAUGGUAAACAGAAGGGUAAUACAAGA | – | – | 13.8 nM | 16.3 nM
11 | UUAUUAGCAGGAUAUAUCCAGGAUCACAUGAGGAUCACCCAUGUGACCGCUUGAGAUUCUAUAGAAGGGCUUUAUU | – | – | 19.6 nM | 18.1 nM
12 | GGACGUCUCAUUAACAUGAGGAUCACCCAUGUCGAUAGACAUGAGGAUAUGGAUCCUAAUUGGAUCCAGAAGGCAUGGACGUCC | 1040 nM | 67.6 nM | – | –
13 | AGAUCACAUGAGGAUCACCCAUGUCAGGAUAUGAUACUAUGUACUUCGGUACAUAGUAUCAGAAGGGACUUAAA | – | – | 101 nM | 283 nM
14 | UGGUACUAGGGAGGAUAUGGGAAGAUACAUGAGGAUCACCCAUGUAUAAGAAUGCCGAGAGGCAACUAGAAGGCCCUAGUACCU | 10.8 nM | 5.48 nM | – | –
15 | GGAGGACAUGAGGAUCACCCAUGUGGAUGAUCGCUAGGAUAUGCGUGCAGGAAGAGUGGUGCAGAAGGAGUGGGAU | 451 nM | 288 nM | – | –
16 | AAGUUUUUACAAGGAUAUCAAUUGUUUCUAAAUUCAACAUGAGGAUCACCCAUGUAACAAUGGAGUGAGAAGGUGUGUUGGCAA | 86.8 nM | 141 nM | – | –
17 | AUUGUUAAGGUAGGAUAUAGUAAAAUGAUUUAAUUAGAAGGAUCUCACAUGAGGAUCACCCAUGUAAGAGGAUCACCCAUGUAU | – | – | 12.9 nM | 9.73 nM
18 | AGAAGAACAUGAGGAUCACCCAUGUUCCUGCUGCUCCACAGACAGGAUAUGGGUGUCGUCGACAAUCAGAAGGGUUCGCGGAGC | 34.9 nM | 27.5 nM | – | –
19 | GCGGAUCUAGGAUAUACAUGAGGAUCACCCAUGUAAACUCUCUUGGAUGACUACUAUUGUAGAAGGAGAUAAGC | – | – | 25.4 nM | 41 nM
20 | CAGCGAAAGUAGAAGGUAUUAAUUAAAUUUAAAUAAGGAUAUACAUGAGGAUCACCCAUGUCCUUCAGCUGGAUAUAUAUUAAU | – | – | 39.1 nM | 29.1 nM
21 | UAAUUUAUACAGAAGGGAAACAUGAGGAUCACCCAUGACAUGAGGAUCACCCAUGUUUAAUUAUUUCAGGAUAUGUAAAAUAAU | 159 nM | 70.5 nM | – | –
22 | ACGUCUUAGUAGAAGGGACAUCGGCUGGUAAGCAUCAUCUCCUUCUCACAUGAGGAUCACCCAUGUCAGGAUAUACUAAGAUAC | – | – | 12.9 nM | 38.7 nM
23 | AAAAUAAAAAGGCAGGAUAUCCAAAAUAAAACAUGAGGAUCACCCAUGUAAAUAAAAAUAAAGUGGGAGAAGGGUUAAAAAUAAAA | 58.3 nM | 45.3 nM | – | –
24 | AAAAAACAUGAGGAUCACCCAUGUGAGGAUAUGCUAAAAAAAAAAAAAAAAAAAAAAUGCAGAAGGUACAAAAA | – | – | 75.9 nM | 72.8 nM
25 | AAACAACGUCAGAAGGCCGAUGGAUUUGACCACGGAGGAUAUGACAUGAGGAUCACCCAUGUGAUGCUUCUAACCCGCUGGGCC | – | – | 31.3 nM | 289 nM
26 | GUCAGCUCGUGAGGAUAUACAACACUGCUUCGGCAGUGAAUUAAGAUCACAUGAGGAUCACCCAUGUAGAAGGCACGAGCUGAU | – | – | 17 nM | 325 nM
27 | CGGAGGUCAGGAUAUGCAUGGCGGGACUUGCGUCGUGGCGUGCAGAAGGGACAUGAGGAUCACCCAUGUGGAGC | – | – | 82.2 nM | 145 nM
28 | GAAUAUUAGCAAGGAUAUCGGCUUACUAUAACUUUAUGCCCUGGGACAUGAGGAUCACCCAUGUACGAGAAGGUGCUUACUACA | – | – | 18.9 nM | 29.4 nM

From the EternaBench riboswitch data
